Measured values as given in ChEMBL document CHEMBL3085640, “Synthesis and antimicrobial activity of some novel hydrazide, benzochromenone, dihydropyridine, pyrrole, thiazole and thiophene derivatives” (2013).
In brackets after ≈: the same amount, converted by molar mass. Activity calls are given as the source filed them. The calls are words filed in the database; no cut-off is given here.

Columns and labels:
Assay type in all cases: functional
[1] = test system: Escherichia coli; assay: Antibacterial activity against Escherichia coli MTCC 443 assessed as growth inhibition at 1 mg/mL after 24 hrs by […] method; settings: for zone of inhibition at 1000 µg/mL: MTCC 443, 24 h, read-out: DIZ
Summary of the method: (§1)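 Sterile filter-paper discs soaked in a 1 mg/mL DMSO solution of the compound are placed on nutrient agar seeded with about 10^6 CFU/mL of bacteria, in triplicate. Plates are incubated at 36 °C for 24 h. The read-out is the mean diameter of the inhibition zone in mm. DMSO alone serves as the control.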

[2] = test system: Escherichia coli; assay: Antibacterial activity against Escherichia coli MTCC 443 assessed as growth inhibition after 24 hrs by broth microdilution method
Summary of the method: (§2)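 MIC by broth microdilution in Müller-Hinton broth. DMSO stocks are diluted in broth to give two-fold serial dilutions, and about 10^6 CFU/mL of bacteria is added per well. Sealed plates are incubated in a humid chamber at 36 °C for 24 h. The MIC is the lowest concentration showing no visible turbidity. Run only for compounds giving zones >10 mm.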

[3] = test system: Candida albicans; assay: Antifungal activity against Candida albicans assessed as growth inhibition after 48 hrs by broth microdilution method
Summary of the method: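 MIC by broth microdilution in Sabouraud liquid medium. DMSO stocks are serially diluted two-fold in broth and inoculated with C. albicans. Sealed plates are incubated in a humid chamber at 36 °C for 48 h. The MIC is the lowest concentration without visible turbidity. Run only for compounds giving zones >10 mm.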

[4] = test system: Staphylococcus aureus; assay: Antibacterial activity against Staphylococcus aureus MTCC 96 assessed as growth inhibition after 24 hrs by broth microdilution method; summary of the method: as §2
[5] = test system: Candida albicans; assay: Antifungal activity against Candida albicans assessed as growth inhibition at 1 mg/mL after 48 hrs by […] method; settings: read-out: DIZ
Summary of the method: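 Sterile filter-paper discs soaked in a 1 mg/mL DMSO solution of the compound are placed on nutrient agar seeded with about 10^4 CFU/mL of C. albicans, in triplicate. Plates are incubated at 36 °C for 48 h. The read-out is the mean diameter of the inhibition zone in mm, with a DMSO-only control.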

[6] = test system: Staphylococcus aureus; assay: Antibacterial activity against Staphylococcus aureus MTCC 96 assessed as growth inhibition at 1 mg/mL after 24 hrs by […] method; settings: for zone of inhibition at 1000 µg/mL: MTCC 96, 24 h, read-out: DIZ; summary of the method: as §1

Structure (SMILES) | MIC [2] | MIC [3] [µg/mL] | MIC ([4]; MTCC 96, 24 h) [µg/mL] | MIC ([2]; MTCC 443, 24 h) [µg/mL] | MIC [4] | growth inhibition (GI) [1] | zone of inhibition at 1000 µg/mL [5] [mm] | zone of inhibition at 1000 µg/mL [6] [mm] | zone of inhibition at 1000 µg/mL [1] [mm] | growth inhibition (GI) [6]
C/C(=N\NC(=O)c1c(N)sc2c1CCCC2)c1cc2c(ccc3ccccc32)oc1=O | inactive | 500 (≈ 1160 µM) | 375 (≈ 869 µM) | – | – | inactive | 9 | 5 | – | –
C/C(=N\NC(=O)c1cc2c(ccc3ccccc32)oc1=O)c1cc2c(ccc3ccccc32)oc1=O | – | 188 (≈ 395 µM) | 62.5 (≈ 132 µM) | 93.7 (≈ 197 µM) | – | – | 20 | 27 | 28 | –
C/C(=N\NC(=O)c1sc(N)c(C#N)c1N)c1cc2c(ccc3ccccc32)oc1=O | inactive | 125 (≈ 299 µM) | – | – | inactive | inactive | 20 | – | – | inactive
Clc1ccccc1C(c1ccccc1)(c1ccccc1)n1ccnc1 [CLOTRIMAZOLE] | – | 5.8 (≈ 16.8 µM) | – | – | – | – | 30 | – | – | –
C/C(=N\NC(=O)/C(C#N)=N/Nc1ccc(C)cc1)c1cc2c(ccc3ccccc32)oc1=O | – | 125 (≈ 286 µM) | 125 (≈ 286 µM) | 125 (≈ 286 µM) | – | – | 21 | 24 | 24 | –
C/C(=N\n1c(N)cc(N)c(C#N)c1=O)c1cc2c(ccc3ccccc32)oc1=O | – | 125 (≈ 324 µM) | 375 (≈ 973 µM) | 125 (≈ 324 µM) | – | – | 18 | 8 | 23 | –
COc1ccc(OC)c(-c2c(C#N)c(O)n(/N=C(\C)c3cc4c(ccc5ccccc54)oc3=O)c(=O)c2C#N)c1 | – | 250 (≈ 469 µM) | 250 (≈ 469 µM) | 188 (≈ 352 µM) | – | – | 10 | 13 | 20 | –
C/C(=N\N1C(=O)C(C#N)C=C1c1ccccc1)c1cc2c(ccc3ccccc32)oc1=O (configuration not stated) | – | 250 (≈ 596 µM) | 125 (≈ 298 µM) | 250 (≈ 596 µM) | – | – | 13 | 13 | 16 | –
CC1(C)S[C@@H]2[C@H](NC(=O)[C@H](N)c3ccccc3)C(=O)N2[C@H]1C(=O)O [AMPICILLIN] | – | – | 188 (≈ 537 µM) | 125 (≈ 358 µM) | – | – | – | 25 | 27 | –
COc1ccc(OC)c(-c2c(C#N)c(N)n(/N=C(\C)c3cc4c(ccc5ccccc54)oc3=O)c(=O)c2C#N)c1 | – | 125 (≈ 235 µM) | 125 (≈ 235 µM) | 125 (≈ 235 µM) | – | – | 18 | 23 | 23 | –
C/C(=N\n1c(O)c(C#N)c(-c2cccc(O)c2)c(C#N)c1=O)c1cc2c(ccc3ccccc32)oc1=O | – | 188 (≈ 384 µM) | 250 (≈ 512 µM) | 125 (≈ 256 µM) | – | – | 19 | 12 | 24 | –

More lines, main results first:

MIC [2] | MIC [3] [µg/mL] | MIC ([4]; MTCC 96, 24 h) [µg/mL] | MIC ([2]; MTCC 443, 24 h) [µg/mL] | MIC [4] | Structure (SMILES) | growth inhibition (GI) [1] | zone of inhibition at 1000 µg/mL [5] [mm] | zone of inhibition at 1000 µg/mL [6] [mm] | zone of inhibition at 1000 µg/mL [1] [mm] | growth inhibition (GI) [6]
– | 125 (≈ 257 µM) | 125 (≈ 257 µM) | 93.7 (≈ 193 µM) | – | C/C(=N\NC(=O)c1sc(=S)n(-c2ccccc2)c1N)c1cc2c(ccc3ccccc32)oc1=O | – | 15 | 26 | 27 | –
– | 250 (≈ 783 µM) | 125 (≈ 391 µM) | 125 (≈ 391 µM) | – | C/C(=N\NC(=O)CC#N)c1cc2c(ccc3ccccc32)oc1=O | – | 11 | 21 | 23 | –
inactive | 750 (≈ 2000 µM) | – | – | inactive | C/C(=N\NC(=O)/C(C#N)=C/N(C)C)c1cc2c(ccc3ccccc32)oc1=O | inactive | 7 | – | – | inactive
– | 125 (≈ 294 µM) | 125 (≈ 294 µM) | 250 (≈ 588 µM) | – | C/C(=N\NC(=O)/C(C#N)=C/c1ccc(F)cc1)c1cc2c(ccc3ccccc32)oc1=O | – | 18 | 22 | 20 | –
– | 375 (≈ 766 µM) | 125 (≈ 255 µM) | 125 (≈ 255 µM) | – | C/C(=N\n1c(N)c(C#N)c(-c2ccc(F)cc2)c(C#N)c1=O)c1cc2c(ccc3ccccc32)oc1=O | – | 10 | 21 | 21 | –
– | 125 (≈ 283 µM) | 188 (≈ 424 µM) | 250 (≈ 566 µM) | – | C/C(=N\NC(=O)/C(C#N)=C/c1ccc(Cl)cc1)c1cc2c(ccc3ccccc32)oc1=O | – | 17 | 23 | 17 | –
– | 125 (≈ 306 µM) | 125 (≈ 306 µM) | 125 (≈ 306 µM) | – | C/C(=N\NC(=O)/C(C#N)=C/c1cccnc1)c1cc2c(ccc3ccccc32)oc1=O | – | 19 | 22 | 23 | –
